Assay results taken from ChEMBL document CHEMBL4665656, “Toxicity, bioactivity, release of HS in vivo and pharmaco-kinetics of HS-donors with thiophosphamide structure” (Eur J Med Chem, 2019).

Tests used:
A549 = assay: Cytotoxicity in human A549 cells assessed as growth inhibition incubated for 24 hrs by MTT assay; assay type: functional, cell-based; conditions: A549, 24 h
In short: (§1)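 Cells were grown in RPMI 1640 with 10% FBS at 37 °C and 10% CO2, seeded at 6×10^3 cells/well. Exposure was 24 h, with viability by MTT, in triplicate cultures. IC50 was reported as mean ± SD.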

HT-29 = assay: Cytotoxicity in human HT-29 cells assessed as growth inhibition incubated for 24 hrs by MTT assay; assay type: functional, cell-based; conditions: HT-29, 24 h; in short: as §1
WI-38 = assay: Cytotoxicity in human W138 cells assessed as growth inhibition incubated for 24 hrs by MTT assay; assay type: cell-based; conditions: WI-38, 24 h; in short: as §1
HeLa = assay: Cytotoxicity in human HeLa cells assessed as growth inhibition incubated for 24 hrs by MTT assay; assay type: functional, cell-based; in short: as §1
HepG2 = assay: Cytotoxicity in human HePG2 cells assessed as growth inhibition incubated for 24 hrs by MTT assay; assay type: functional, cell-based; conditions: HepG2, 24 h; in short: as §1
MCF7 = assay: Cytotoxicity in human MCF-7 cells assessed as growth inhibition incubated for 24 hrs by MTT assay; assay type: functional, cell-based; conditions: MCF7, 24 h; in short: as §1
[1] = Induction of H2S generation assessed as half life at 150 uM incubated at 22 degC and pH 5 by fluorescence spectrophotometry; assay type: functional
In short: (§2)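 Donor at 150 µM final, mixed with 200 µM sulfonyl-azide fluorescent probe in buffer/acetonitrile (1:9) at set pH. Cuvette held in a water bath at 22 °C or 37 °C, with fluorescence read three times at intervals. H2S was quantified from a Na2S standard curve (0–200 µM, probe 200 µM).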

[2] = Induction of H2S generation assessed as half life at 150 uM incubated at 37 degC and pH 8 by fluorescence spectrophotometry; assay type: functional; in short: as §2
[3] = Induction of H2S generation assessed as Cmax at 150 uM incubated at 37 degC and pH 5 by fluorescence spectrophotometry; assay type: functional; in short: as §2
[4] = Induction of H2S generation assessed as half life at 150 uM incubated at 37 degC and pH 5 by fluorescence spectrophotometry; assay type: functional; in short: as §2
[5] = Induction of H2S generation assessed as Cmax at 150 uM incubated at 22 degC and pH 7.4 by fluorescence spectrophotometry; assay type: functional; in short: as §2
[6] = Induction of H2S generation assessed as half life at 150 uM incubated at 22 degC and pH 8 by fluorescence spectrophotometry; assay type: functional; in short: as §2
[7] = Induction of H2S generation assessed as Cmax at 150 uM incubated at 22 degC and pH 5 by fluorescence spectrophotometry; assay type: functional; in short: as §2
[8] = Induction of H2S generation assessed as Cmax at 150 uM incubated at 22 degC and pH 8 by fluorescence spectrophotometry; assay type: functional; in short: as §2
[9] = Induction of H2S generation assessed as half life at 150 uM incubated at 22 degC and pH 1.2 by fluorescence spectrophotometry; assay type: functional; in short: as §2
[10] = Induction of H2S generation assessed as Cmax at 150 uM incubated at 37 degC and pH 1.2 by fluorescence spectrophotometry; assay type: functional; in short: as §2
[11] = Induction of H2S generation assessed as half life at 150 uM incubated at 37 degC and pH 1.2 by fluorescence spectrophotometry; assay type: functional; in short: as §2
[12] = Induction of H2S generation assessed as Cmax Induction of H2S generation assessed as Cmax at 150 uM incubated at 37 degC and pH 7.4 by fluorescence spectrophotometry; assay type: functional; in short: as §2
[13] = Induction of H2S generation assessed as Cmax Induction of H2S generation assessed as Cmax at 150 uM incubated at 37 degC and pH 8 by fluorescence spectrophotometry; assay type: functional; in short: as §2
[14] = Induction of H2S generation assessed as half life at 150 uM incubated at 37 degC and pH 7.4 by fluorescence spectrophotometry; assay type: functional; in short: as §2
[15] = Induction of H2S generation assessed as Cmax at 150 uM incubated at 22 degC and pH 1.2 by fluorescence spectrophotometry; assay type: functional; in short: as §2
[16] = Induction of H2S generation assessed as half life at 150 uM incubated at 22 degC and pH 7.4 by fluorescence spectrophotometry; assay type: functional; in short: as §2

Row | SMILES | IC50 (A549) [µM] | IC50 (HT-29) [µM] | IC50 (WI-38) [µM] | IC50 (HeLa) [µM] | IC50 (HepG2) [µM] | IC50 (MCF7) [µM] | T1/2 [1] [min] | T1/2 [2] [min] | Cmax [3] [µM] | T1/2 [4] [min] | Cmax [5] [µM] | T1/2 [6] [min] | Cmax [7] [µM] | Cmax [8] [µM] | T1/2 [9] [min] | Cmax [10] [µM] | T1/2 [11] [min] | Cmax [13] [µM] | T1/2 [14] [min] | Cmax [15] [µM] | also measured
1 | O=c1[nH]cc(F)c(=O)[nH]1 [FLUOROURACIL] | 104 | 146 | 202 | 120 | 112 | 136 | – | – | – | – | – | – | – | – | – | – | – | – | – | – | –
2 | S=P1(c2ccccc2)OCCCO1 | 569 | 991 | 653 | 1280 | 612 | 853 | 35.8 | 35.8 | 37.4 | 34.7 | 24.4 | 33 | 25.7 | 25.7 | 33.5 | 38.4 | 34.2 | 35.7 | 33 | 24.8 | Cmax [12]: 27.2 µM; T1/2 [16]: 34.6 min
3 | CC(C)[C@H](NP(O)(=S)c1ccccc1)C(=O)O (stereo not given in full) | 294 | 602 | 546 | 809 | 690 | 542 | 2.42 | 3.62 | 126 | 2.25 | 122 | 4.42 | 122 | 122 | 2.13 | 125 | 1.55 | 124 | 2.84 | 121 | Cmax [12]: 125 µM; T1/2 [16]: 3.11 min
4 | O=C(O)[C@H](Cc1ccccc1)NP(O)(=S)c1ccccc1 (stereo not given in full) | 237 | 542 | 690 | 712 | 671 | 663 | 2.71 | 4.7 | 129 | 2.33 | 122 | 4.58 | 121 | 120 | 2.37 | 129 | 1.53 | 127 | 2.61 | 122 | Cmax [12]: 128 µM; T1/2 [16]: 3.54 min
5 | CC(C)C[C@H](NP(O)(=S)c1ccccc1)C(=O)O (stereo not given in full) | 273 | 756 | 438 | 835 | 415 | 643 | 3.25 | 3.59 | 118 | 2.75 | 112 | 4.44 | 112 | 111 | 2.65 | 119 | 2.04 | 116 | 2.83 | 113 | Cmax [12]: 118 µM; T1/2 [16]: 3.72 min
6 | CC[C@H](C)[C@H](NP(O)(=S)c1ccccc1)C(=O)O (stereo not given in full) | 236 | 782 | 658 | 972 | 604 | 601 | 2.87 | 4.17 | 123 | 2.72 | 117 | 4.04 | 117 | 117 | 2.04 | 123 | 1.53 | 122 | 2.91 | 119 | Cmax [12]: 123 µM; T1/2 [16]: 3.65 min
7 | S=P1(c2ccccc2)NCCO1 (stereo not given) | 622 | 539 | 759 | 930 | 775 | 798 | 32.7 | 33.6 | 37 | 32.6 | 29.9 | 31.3 | 29.9 | 29.7 | 33.8 | 35.6 | 31.9 | 35.4 | 32.2 | 30 | Cmax [12]: 31.1 µM; T1/2 [16]: 31.9 min
8 | S=P1(c2ccccc2)NCCN1 | 641 | 780 | 958 | 968 | 657 | 713 | 31.1 | 31.6 | 35.4 | 32.9 | 28.4 | 30 | 28.4 | 28.3 | 32.5 | 35.7 | 31.2 | 34.8 | 31.1 | 28.5 | Cmax [12]: 29.9 µM; T1/2 [16]: 30.9 min
9 | C[C@H](NP(O)(=S)c1ccccc1)C(=O)O (stereo not given in full) | 346 | 689 | 351 | 888 | 858 | 832 | 3.32 | 3.4 | 106 | 2.23 | 102 | 4.33 | 103 | 103 | 2.36 | 110 | 1.67 | 106 | 2.75 | 104 | Cmax [12]: 108 µM; T1/2 [16]: 3.72 min
10 | S=P1(c2ccccc2)OCC2CCCN21 (stereo not given) | – | 636 | 503 | 984 | 531 | 920 | 28.2 | 27.5 | 36.8 | 28.6 | 26.9 | 29.2 | 27.1 | 27.1 | 29.9 | 36.2 | 27.8 | 33.7 | 28.9 | 27.1 | Cmax [12]: 28.2 µM; T1/2 [16]: 27.3 min
11 | S=P1(c2ccccc2)OCCO1 | 679 | 882 | 381 | 679 | 804 | 748 | 25.1 | 25 | 35.7 | 27.9 | 27.7 | 26.5 | 27.9 | 27.5 | 25.4 | 35.7 | 25.8 | 35.7 | 25.9 | 28.4 | Cmax [12]: 29.1 µM; T1/2 [16]: 26.6 min
12 | S=P1(c2ccccc2)NCCCN1 | 876 | 600 | 381 | 793 | 801 | 850 | 29.8 | 28.4 | 35.5 | 29.6 | 27.2 | 29 | 27.2 | 27.1 | 29.2 | 35.7 | 27.8 | 35.7 | 27.1 | 27 | T1/2 [16]: 27.5 min
13 | O=C(O)[C@@H]1CCCN1P(O)(=S)c1ccccc1 (stereo not given in full) | 519 | 932 | 872 | 839 | 816 | 874 | 10.6 | 9.83 | 4.2 | 9.15 | 4 | 10.8 | 4.2 | 4.1 | 10.9 | 4.2 | 10.4 | 4.3 | 9.92 | 4 | Cmax [12]: 4.2 µM; T1/2 [16]: 9.27 min
14 | CSCC[C@H](NP(O)(=S)c1ccccc1)C(=O)O (stereo not given in full) | 309 | 826 | 546 | 919 | 286 | 671 | 3.64 | 3.55 | 120 | 2.44 | 112 | 4.26 | 113 | 113 | 2.68 | 120 | 2.2 | 118 | 2.83 | 114 | Cmax [12]: 120 µM; T1/2 [16]: 3.32 min
